# Assay results taken from ChEMBL document CHEMBL1142894, “Preparation of 5-aryl-3-alkylthio-l,2,4-triazoles and corresponding sulfones with antiinflammatory-analgesic activity” (Bioorg Med Chem, 2007).
# Activity calls are given as the source filed them. No cut-off for these calls is given here.
# Legend:
# [1] = tested on: Mus musculus; experiment: Antiinflammatory activity against carrageenan-induced paw edema in Swiss albino mouse assessed as swelling thickness at 100 mg/kg, po after 90 mins; assay type: functional
# Method in brief: (§1)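 Oral dosing in 0.5% CMC; vehicle to controls. Then carrageenan (0.5 mg/25 ll, freshly suspended in 154 mM saline) injected into the right hind paw subplantar tissue; saline into the left paw. Right-left footpad thickness difference measured by dial gauge calliper every 90 min over 6 h. Inhibition % is relative to vehicle control. n = 6; mean ± SEM.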
# [2] = tested on: Mus musculus; experiment: Antiinflammatory activity against carrageenan-induced paw edema in Swiss albino mouse assessed as swelling thickness at 100 mg/kg, po after 180 mins; assay type: functional; method in brief: as §1
# [3] = tested on: Mus musculus; experiment: Antiinflammatory activity against carrageenan-induced paw edema in Swiss albino mouse assessed as swelling thickness at 100 mg/kg, po after 270 mins; assay type: functional; method in brief: as §1
# [4] = tested on: Mus musculus; experiment: Antiinflammatory activity against carrageenan-induced paw edema in Swiss albino mouse assessed as swelling thickness at 100 mg/kg, po after 360 mins; assay type: functional; method in brief: as §1
# [5] = tested on: Mus musculus; experiment: Inhibition of carrageenan-induced paw edema in Swiss albino mouse at 100 mg/kg, po after 90 mins relative to control; assay type: functional; conditions: 1.5 h; method in brief: as §1
# [6] = tested on: Mus musculus; experiment: Inhibition of carrageenan-induced paw edema in Swiss albino mouse at 100 mg/kg, po after 180 mins relative to control; assay type: functional; conditions: 3 h; method in brief: as §1
# [7] = tested on: Mus musculus; experiment: Inhibition of carrageenan-induced paw edema in Swiss albino mouse at 100 mg/kg, po after 270 mins relative to control; assay type: functional; conditions: 4.5 h; method in brief: as §1
# [8] = tested on: Mus musculus; experiment: Inhibition of carrageenan-induced paw edema in Swiss albino mouse at 100 mg/kg, po after 360 mins relative to control; assay type: functional; conditions: 6 h; method in brief: as §1
# [9] = tested on: Mus musculus; experiment: Analgesic activity against p-benzoquinone-induced abdominal constriction in Swiss albino mouse assessed as number of writhings at 25 mg/kg, po; assay type: functional, Abdomen
# Method in brief: (§2)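 Test samples given orally in 0.5% CMC; vehicle to controls. 60 min later, 2.5% (v/v) p-benzoquinone in distilled water, 0.1 ml/10 g, given i.p. Mice housed singly; writhes counted for 15 min starting 5 min after injection. Activity is % change from vehicle controls. n = 6; mean ± SEM.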
# [10] = tested on: Mus musculus; experiment: Analgesic activity against p-benzoquinone-induced abdominal constriction in Swiss albino mouse assessed as number of writhings at 50 mg/kg, po; assay type: functional, Abdomen; method in brief: as §2
# [11] = tested on: Mus musculus; experiment: Analgesic activity against p-benzoquinone-induced abdominal constriction in Swiss albino mouse assessed as number of writhings at 100 mg/kg, po; assay type: functional, Abdomen; method in brief: as §2
# [12] = tested on: Mus musculus; experiment: Analgesic activity against p-benzoquinone-induced abdominal constriction in Swiss albino mouse assessed as number of writhings at 200 mg/kg, po; assay type: functional, Abdomen; method in brief: as §2
# [13] = tested on: Mus musculus; experiment: Inhibition of p-benzoquinone-induced writhing in Swiss albino mouse at 25 mg/kg, po relative to control; assay type: functional
# Method in brief: (§3)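 Mice, n = 6 per group, dosed orally with a suspension in 0.5% sodium CMC. 60 min later, 0.1 ml/10 g of 2.5% […] p-benzoquinone in distilled water given ip. Abdominal writhes counted per animal for 15 min, starting 5 min after injection. Expressed as % change in mean writhing count versus vehicle controls.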
# [14] = tested on: Mus musculus; experiment: Inhibition of p-benzoquinone-induced writhing in Swiss albino mouse at 50 mg/kg, po relative to control; assay type: functional; method in brief: as §3
# [15] = tested on: Mus musculus; experiment: Inhibition of p-benzoquinone-induced writhing in Swiss albino mouse at 100 mg/kg, po relative to control; assay type: functional; method in brief: as §3
# [16] = tested on: Mus musculus; experiment: Inhibition of p-benzoquinone-induced writhing in Swiss albino mouse at 200 mg/kg, po relative to control; assay type: functional; method in brief: as §3
# [17] = tested on: Mus musculus; experiment: Gastric-ulcerogenic effect in Swiss albino mouse assessed as lesions at 25 mg/kg, po; assay type: functional, organism-based; set-up: dose 25 mg/kg
# Method in brief: (§4)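 Mice killed under deep ether anesthesia 3 h after the writhing test; the oral dose in 0.5% CMC was the one used in that test. Stomachs removed, opened along the great curvature and examined under a dissecting microscope for lesions or bleeding. Reported as ratio of ulceration; n = 6.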
# [18] = tested on: Mus musculus; experiment: Gastric-ulcerogenic effect in Swiss albino mouse assessed as lesions at 50 mg/kg, po; assay type: functional, organism-based; set-up: dose 50 mg/kg; method in brief: as §4
# [19] = tested on: Mus musculus; experiment: Gastric-ulcerogenic effect in Swiss albino mouse assessed as lesions at 100 mg/kg, po; assay type: functional, organism-based; set-up: dose 100 mg/kg; method in brief: as §4
# [20] = tested on: Mus musculus; experiment: Gastric-ulcerogenic effect in Swiss albino mouse assessed as lesions at 200 mg/kg, po; assay type: functional, organism-based; set-up: dose 200 mg/kg; method in brief: as §4
# [21] = tested on: Mus musculus; experiment: Antiinflammatory activity against carrageenan-induced paw edema in Swiss albino mouse assessed as swelling thickness at 25 mg/kg, po after 90 mins; assay type: functional; method in brief: as §1
# [22] = tested on: Mus musculus; experiment: Antiinflammatory activity against carrageenan-induced paw edema in Swiss albino mouse assessed as swelling thickness at 25 mg/kg, po after 180 mins; assay type: functional; method in brief: as §1
# [23] = tested on: Mus musculus; experiment: Antiinflammatory activity against carrageenan-induced paw edema in Swiss albino mouse assessed as swelling thickness at 25 mg/kg, po after 270 mins; assay type: functional; method in brief: as §1
# [24] = tested on: Mus musculus; experiment: Antiinflammatory activity against carrageenan-induced paw edema in Swiss albino mouse assessed as swelling thickness at 25 mg/kg, po after 360 mins; assay type: functional; method in brief: as §1
# [25] = tested on: Mus musculus; experiment: Antiinflammatory activity against carrageenan-induced paw edema in Swiss albino mouse assessed as swelling thickness at 50 mg/kg, po after 180 mins; assay type: functional; method in brief: as §1
# [26] = tested on: Mus musculus; experiment: Antiinflammatory activity against carrageenan-induced paw edema in Swiss albino mouse assessed as swelling thickness at 50 mg/kg, po after 270 mins; assay type: functional; method in brief: as §1
# [27] = tested on: Mus musculus; experiment: Antiinflammatory activity against carrageenan-induced paw edema in Swiss albino mouse assessed as swelling thickness at 50 mg/kg, po after 360 mins; assay type: functional; method in brief: as §1
# [28] = tested on: Mus musculus; experiment: Antiinflammatory activity against carrageenan-induced paw edema in Swiss albino mouse assessed as swelling thickness at 200 mg/kg, po after 90 mins; assay type: functional; method in brief: as §1
# [29] = tested on: Mus musculus; experiment: Antiinflammatory activity against carrageenan-induced paw edema in Swiss albino mouse assessed as swelling thickness at 200 mg/kg, po after 180 mins; assay type: functional; method in brief: as §1
# [30] = tested on: Mus musculus; experiment: Antiinflammatory activity against carrageenan-induced paw edema in Swiss albino mouse assessed as swelling thickness at 200 mg/kg, po after 270 mins; assay type: functional; method in brief: as §1
# [31] = tested on: Mus musculus; experiment: Antiinflammatory activity against carrageenan-induced paw edema in Swiss albino mouse assessed as swelling thickness at 200 mg/kg, po after 360 mins; assay type: functional; method in brief: as §1
# [32] = tested on: Mus musculus; experiment: Inhibition of carrageenan-induced paw edema in Swiss albino mouse at 25 mg/kg, po after 90 mins relative to control; assay type: functional; conditions: 1.5 h; method in brief: as §1
# [33] = tested on: Mus musculus; experiment: Inhibition of carrageenan-induced paw edema in Swiss albino mouse at 25 mg/kg, po after 180 mins relative to control; assay type: functional; conditions: 3 h; method in brief: as §1
# [34] = tested on: Mus musculus; experiment: Inhibition of carrageenan-induced paw edema in Swiss albino mouse at 25 mg/kg, po after 270 mins relative to control; assay type: functional; conditions: 4.5 h; method in brief: as §1
# [35] = tested on: Mus musculus; experiment: Inhibition of carrageenan-induced paw edema in Swiss albino mouse at 25 mg/kg, po after 360 mins relative to control; assay type: functional; conditions: 6 h; method in brief: as §1
# [36] = tested on: Mus musculus; experiment: Inhibition of carrageenan-induced paw edema in Swiss albino mouse at 50 mg/kg, po after 90 mins relative to control; assay type: functional; conditions: 1.5 h
# Method in brief: (§5)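 Mice, n = 6 per group. Test agent given orally as a suspension in 0.5% sodium CMC in distilled water; controls received vehicle only. Afterwards, 0.5 mg/25 ll carrageenan in saline (154 mM NaCl) injected subplantar into the right hind paw, saline into the left. Right-minus-left footpad thickness measured by dial gauge caliper every 90 min for 6 h. Inhibition is relative to vehicle-control group means.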
# [37] = tested on: Mus musculus; experiment: Inhibition of carrageenan-induced paw edema in Swiss albino mouse at 50 mg/kg, po after 180 mins relative to control; assay type: functional; conditions: 3 h; method in brief: as §1
# [38] = tested on: Mus musculus; experiment: Inhibition of carrageenan-induced paw edema in Swiss albino mouse at 50 mg/kg, po after 270 mins relative to control; assay type: functional; conditions: 4.5 h; method in brief: as §5
# [39] = tested on: Mus musculus; experiment: Inhibition of carrageenan-induced paw edema in Swiss albino mouse at 50 mg/kg, po after 360 mins relative to control; assay type: functional; conditions: 6 h; method in brief: as §5
# [40] = tested on: Mus musculus; experiment: Antiinflammatory activity against carrageenan-induced paw edema in Swiss albino mouse assessed as swelling thickness at 50 mg/kg, po after 90 mins; assay type: functional; method in brief: as §1
smiles,measurement,setting,value
CSc1nnc(-c2ccc(Cl)cc2)[nH]1,Activity,[1],34 10^-2mm
same,Activity,[2],38.3 10^-2mm
same,Activity,[3],43 10^-2mm
same,Activity,[4],48 10^-2mm
same,inhibition in vivo at 100 mg/kg,[5],24.1%
same,inhibition in vivo at 100 mg/kg,[6],25.6%
same,inhibition in vivo at 100 mg/kg,[7],26.9%
same,inhibition in vivo at 100 mg/kg,[8],30.2%
same,Activity,[9],44.7
same,Activity,[10],34.1
same,Activity,[11],34.1
same,Activity,[12],43.3
same,inhibition in vivo at 25 mg/kg,[13],13%
same,inhibition in vivo at 50 mg/kg,[14],33.7%
same,inhibition in vivo at 100 mg/kg,[15],27.9%
same,inhibition in vivo at 200 mg/kg,[16],15.8%
same,Activity,[17],Active
same,Activity,[18],Active
same,Activity,[19],Active
same,Activity,[20],Active
same,Activity,[21],43.5 10^-2mm
same,Activity,[22],48.9 10^-2mm
same,Activity,[23],51.5 10^-2mm
same,Activity,[24],58.9 10^-2mm
same,Activity,[25],41.2 10^-2mm
same,Activity,[26],42.2 10^-2mm
same,Activity,[27],47.1 10^-2mm
same,Activity,[28],54.7 10^-2mm
same,Activity,[29],61.2 10^-2mm
same,Activity,[30],65.9 10^-2mm
same,Activity,[31],76.8 10^-2mm
same,inhibition in vivo at 25 mg/kg,[32],18.2%
same,inhibition in vivo at 25 mg/kg,[33],17.7%
same,inhibition in vivo at 25 mg/kg,[34],20.5%
same,inhibition in vivo at 25 mg/kg,[35],18.2%
same,inhibition in vivo at 50 mg/kg,[36],29.7%
same,inhibition in vivo at 50 mg/kg,[37],30.6%
same,inhibition in vivo at 50 mg/kg,[38],34.9%
same,inhibition in vivo at 50 mg/kg,[39],34.6%
same,Activity,[40],37.4 10^-2mm
